ChEMBL document CHEMBL3259621, “Novel merosesquiterpene exerts a potent antitumor activity against breast cancer cells in vitro and in vivo” (Eur J Med Chem, 2014)

Assays:
[1] = system: T47D; assay: Cytotoxicity against human T47D cells after 3 days by SRB assay; format: functional, cell-based; conditions: 72 h
Method in brief: (§1)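 Cells seeded at 5 × 10³ cells/cm² in quadruplicate and, after 24 h, treated with increasing concentrations for 3 days. Compounds diluted from DMSO stock, final DMSO <0.1% v/v. Cells were fixed with cold 10% TCA, stained with 0.4% sulforhodamine B in 1% acetic acid, and dye solubilised in 10 mM Tris-base pH 10.5. OD read at 492 nm. IC50 obtained by linear interpolation on a semi-log dose-response curve.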

[2] = Therapeutic index, ratio of IC50 for human CCD-18Co cells to IC50 for human RKO cells; format: cell-based; conditions: CCD-18Co cells versus RKO cells, read-out: Ratio IC50
[3] = Cytotoxicity against human CCD-18Co cells after 3 days by SRB assay; format: cell-based; conditions: 72 h; method in brief: as §1
[4] = Therapeutic index, ratio of IC50 for human MCF10A cells to IC50 for mouse E0771 cells; format: cell-based, MCF-10A; conditions: MCF10A cells versus E0771 cells, read-out: Ratio IC50
[5] = system: RKO; assay: Cytotoxicity against human RKO cells after 3 days by SRB assay; format: functional, cell-based; conditions: 72 h; method in brief: as §1
[6] = Therapeutic index, ratio of IC50 for human CCD-18Co cells to IC50 for human SW480 cells; format: cell-based; conditions: CCD-18Co cells versus SW480 cells, read-out: Ratio IC50
[7] = system: SW480; assay: Cytotoxicity against human SW480 cells after 3 days by SRB assay; format: functional, cell-based; conditions: SW480, 72 h; method in brief: as §1
[8] = Therapeutic index, ratio of IC50 for human CCD-18Co cells to IC50 for human HT-29 cells; format: cell-based; conditions: CCD-18Co cells versus HT-29 cells, read-out: Ratio IC50
[9] = Therapeutic index, ratio of IC50 for human MCF10A cells to IC50 for human MDA-MB-231 cells; format: cell-based, MCF-10A; conditions: MCF10A cells versus MDA-MB-231 cells, read-out: Ratio IC50
[10] = Cytotoxicity against human MCF10A cells after 3 days by SRB assay; format: cell-based; conditions: MCF-10A, 72 h; method in brief: as §1
[11] = Therapeutic index, ratio of IC50 for human CCD-18Co cells to IC50 for human T84 cells; format: cell-based, T84; CCD-18Co; conditions: CCD-18Co cells versus T84 cells, read-out: Ratio IC50
[12] = system: MDA-MB-231; assay: Cytotoxicity against human MDA-MB-231 cells after 3 days by SRB assay; format: functional, cell-based; conditions: MDA-MB-231, 72 h; method in brief: as §1
[13] = system: MCF7; assay: Cytotoxicity against human MCF7 cells after 3 days by SRB assay; format: functional, cell-based; conditions: MCF7, 72 h
Method in brief: (§2)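 Cells seeded in quadruplicate at 5 × 10³ cells/cm². Compound added at 24 h over increasing concentrations for 3 days. Cells fixed with cold 10% TCA, stained with 0.4% sulforhodamine B in 1% acetic acid, dye solubilized in 10 mM Tris pH 10.5, OD read at 492 nm. IC50 taken by linear interpolation of the semi-log dose-response curve. DMSO below 0.1% final.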

[14] = Therapeutic index, ratio of IC50 for human MCF10A cells to IC50 for human MCF7 cells; format: cell-based, MCF-10A; conditions: MCF10A cells versus MCF7 cells, read-out: Ratio IC50
[15] = Therapeutic index, ratio of IC50 for human MCF10A cells to IC50 for human T47D cells; format: cell-based, MCF-10A; conditions: MCF10A cells versus T47D cells, read-out: Ratio IC50
[16] = Cytotoxicity against mouse E0771 cells after 3 days by SRB assay; format: functional, cell-based; conditions: E0771, 72 h; method in brief: as §1
[17] = system: HT-29; assay: Cytotoxicity against human HT-29 cells after 3 days by SRB assay; format: functional, cell-based; conditions: HT-29, 72 h; method in brief: as §1
[18] = system: T84; assay: Cytotoxicity against human T84 cells after 3 days by SRB assay; format: functional, cell-based; conditions: T84, 72 h; method in brief: as §2
[19] = system: A549; assay: Cytotoxicity against human A549 cells after 3 days by SRB assay; format: functional, cell-based; conditions: A549, 72 h; method in brief: as §2

| SMILES | IC50 [13] [µM] | IC50 [18] [µM] | IC50 [19] [µM] | also measured |
| --- | --- | --- | --- | --- |
| O=c1[nH]cc(F)c(=O)[nH]1 [FLUOROURACIL] | 2.86 | – | – | IC50 [1]: 10.6 µM; selectivity ratio [2]: 2.11; IC50 [3]: 9.26 µM; selectivity ratio [4]: 28.8; IC50 [5]: 4.39 µM; selectivity ratio [6]: 2.51; IC50 [7]: 3.69 µM; selectivity ratio [8]: 3.6; selectivity ratio [9]: 0.44; IC50 [10]: 8.06 µM; selectivity ratio [11]: 2.76; IC50 [12]: 18.1 µM; selectivity ratio [14]: 2.82; selectivity ratio [15]: 0.76; IC50 [16]: 0.28 µM; IC50 [17]: 2.58 µM |
| C=C1CC[C@@H]2[C@](C)(CCC[C@]2(C)C(=O)OC)[C@H]1Cc1c(C)cccc1C(=O)OC | 40.4 | 29 | 28.1 | – |
| C=C1CC[C@@H]2[C@](C)(CCC[C@]2(C)C(=O)OC)[C@H]1Cc1c(C)ccc2c1C(=O)C(O)=CC2=O | 38.4 | 30 | 41.2 | – |
| C=C1CC[C@@H]2[C@](C)(CCC[C@]2(C)C(=O)OC)[C@H]1Cc1c(C)cccc1C#N | 39.6 | 23.7 | 20.2 | – |
| C=C1CC[C@@H]2[C@](C)(CCC[C@]2(C)C(=O)OC)[C@H]1Cc1c(C)ccc(C(=O)OC)c1C(=O)OC | 33 | 25 | 19.9 | – |
| C=C1CC[C@@H]2[C@](C)(CCC[C@]2(C)C(=O)OC)[C@H]1Cc1c(C)ccc(C(=O)OC)c1O | 45.1 | 40 | 27 | – |
| C=C1CC[C@@H]2[C@](C)(CCC[C@]2(C)C(=O)OC)[C@H]1Cc1c(C)ccc2c1C(=O)C(OC)=CC2=O | 16 | 16.7 | 17.5 | – |
